The text below walks through data of ChEMBL document CHEMBL3763053, “Synthesis of diacylated γ-glutamyl-cysteamine prodrugs, and in vitro evaluation of their cytotoxicity and intracellular delivery of cysteamine” (Eur J Med Chem, 2016).

Series [1] in a line: Lipophilicity, log D of compound at pH 7.4. Conditions: buffer.
Series [2] in a line: Prodrug activation in human PT37 cells assessed as intracellular cysteamine-CMQT formation at 20 uM incubated for 2 to 24 hrs by HPLC analysis. In kind it is cell-based. Conditions: pt37, 20 µM. The gist of the method:
(§1)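 PT37 normal human proximal tubule cells were grown in DMEM/F12 with 2 mM L-glutamine, penicillin-streptomycin and 10% heat-inactivated FCS at 37 °C under 5% CO2. Confluent monolayers got […] test agent in medium at 37 °C for 0, 2, 6, 16 or 24 h. Cells were trypsin-harvested, lysed and centrifuged. Pellet protein was measured by Bradford against BSA standards. Supernatant thiols were reduced with NaBH4, derivatised with CMQT and analysed by HPLC with UV and fluorescence detection. Results are nmol/mg protein, n=3.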

A short description of series [3]: physchem. As to conditions: octanol/water, pH 2.
A short description of series [4]: Dissociation constant, pKa of compound at pH 2 to 12 at 1 to 2 mg by potentiometric titration method. It is filed as physicochemical. In a few lines:
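Accurately weighed sample loaded into an automated Sirius T3 for pH-metric analysis, using automated acid-base titration. The pKa was computed from the titration data. The value is the mean of 3 titrations.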

Series [5] relates to HaCaT. Kind of series: Cytotoxicity against human HaCaT cells assessed as reduction in cell viability after 48 hrs by MTT assay. In kind it is cell-based. The gist of the method:
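HaCaT keratinocytes were exposed for 48 h at 37 °C under 5% CO2 to test agents dissolved in medium. Nine twofold serial dilutions ran from 500 down to 1.95. Cells were then rinsed with PBS (pH 7.4) and given MTT at 0.5 mg/mL in PBS for 10 min in the dark, then read at 595 nm. Survival is a percentage of control wells, averaged over 12 replicates. EC50 came from non-linear regression of dose-response curves.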
(In general: Formazan colour is commonly taken as a measure of viable cells.)

Series [6] concerns Serum. Kind of series: Prodrug activation in fetal bovine serum containing medium assessed as cysteamine formation after 24 hrs by LC-MS analysis. The arrangement: species or system Bos taurus. Conditions: cattle. In a few lines: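 Prodrug was incubated in medium containing fetal bovine serum for up to 24 h. Hydrolysis and cysteamine release were monitored by LC-MS.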
A short description of series [7]: Prodrug activation in human PT37 cells assessed as intracellular cysteamine-CMQT formation at 20 uM after 2 hrs by HPLC analysis. It is filed as cell-based. As to conditions: pt37, 2 h. In a few lines: as §1
Series [8] can be described thus: Prodrug activation in human PT37 cells assessed as intracellular cysteamine-CMQT formation per mg protein at 20 uM after 6 hrs by HPLC analysis. It is filed as cell-based. As to conditions: pt37, 6 h. In a few lines:
as §1

Series [9] can be described thus: Drug metabolism in water assessed as oxidation of cysteamine by measuring cysteamine-CMQT level at pH 4.66 at 0.01 M after 1 hr by HPLC-UV method. In kind it is physicochemical. Conditions: buffer, pH 4.66, 1 h.
Series [10] in a line: Prodrug activation in human PT37 cells assessed as intracellular cysteamine-CMQT formation per mg protein at 20 uM after 24 hrs by HPLC analysis. In kind it is cell-based. As to conditions: pt37, 24 h. The gist of the method:
as §1

Series [11] in a line: Drug metabolism in water assessed as oxidation of cysteamine by measuring cysteamine-CMQT level at pH 4.66 at 0.01 M after 3 hrs by HPLC-UV method. In kind it is physicochemical. Conditions: buffer, pH 4.66, 3 h.

`CCCOC(=O)[C@@H](N)CCC(=O)NCCSC(C)=O.Cl` showed a logD in series [1] of -1.21. The Drug metabolism entry in series [2] is given as “metabolite_detected”. The logP in series [3] stood at 0.21. In addition, the pKa in series [4] is 8.8. For the same compound, the EC50 in series [5] (Homo sapiens, HaCaT, 48 h) came out at 548 µM.
In the same order, the values of `CCOC(=O)[C@@H](N)CCC(=O)NCCSC(=O)c1ccccc1.Cl` are -0.37, “metabolite_detected”, 1.09, 8.85 and 331 µM.
Consider `CCCCOC(=O)[C@@H](N)CCC(=O)NCCSC(=O)c1ccccc1`, for which the EC50 in series [5] (Homo sapiens, HaCaT, 48 h) turned out to be 97 µM.
The same measure, in the same setting: the same measure for `CCCOC(=O)[C@@H](N)CCC(=O)NCCSC(=O)C(C)(C)C`: 152 µM; for `CCCOC(=O)[C@@H](N)CCC(=O)NCCSC(=O)c1ccccc1`: 75 µM.
Regarding `Cl.Cl.NCCS`, in [2], the Drug metabolism result is recorded as “metabolite_notdetected”.
`CCOC(=O)[C@@H](N)CCC(=O)NCCSC(C)=O.Cl`: in [1], the logD is -1.44. The Drug metabolism result in series [2] is “metabolite_detected”; in [6], “metabolite_notdetected”. Further, in series [3], the logP was found to be 0.11. The compound also showed a pKa in series [4] of 8.94. Further, in series [5] (Homo sapiens, HaCaT, 48 h), the EC50 was found to be 1730 µM.
Take `Cl.NCCS` [CYSTEAMINE HYDROCHLORIDE]: the Drug metabolism entry in [7] is “metabolite_detected”; in series [8] it was 0.84 nmol/mg; in series [9], 50%; in series [10] it was 0.22 nmol/mg; in series [11], “metabolite_notdetected”. Besides, the pKa in [4] was 8.15. In series [5] (hacat), the EC50 was determined as 309 µM.
Regarding `CCCCOC(=O)[C@@H](N)CCC(=O)NCCSC(=O)C(C)(C)C`, the EC50 in [5] (Homo sapiens, HaCaT, 48 h) was 102 µM.
`N[C@@H](CCC(=O)NCCS)C(=O)O`: in series [6], the Drug metabolism entry is on record as “metabolite_notdetected”.
`CCCCOC(=O)[C@@H](N)CCC(=O)NCCSC(C)=O.Cl` yielded a logD in series [1] of -0.88. Further, the Drug metabolism entry in series [2] is reported as “metabolite_detected”. Further, the logP in series [3] came out at 0.43. The same compound had a pKa in series [4] of 8.69. The EC50 in [5] (Homo sapiens, HaCaT, 48 h) came to 563 µM.
The matching figures for `CCOC(=O)[C@@H](N)CCC(=O)NCCSC(=O)C(C)(C)C.Cl`: -0.29, “metabolite_detected”, 1.22, 8.9 and 228 µM.

As usually defined, the logD is the decadic logarithm of the distribution of all forms, ionised or not, between an organic phase and buffer at a given pH. The low end stands for lower lipophilicity, the high end for higher lipophilicity. By logP is commonly meant a log measure of how a compound divides between an organic and an aqueous phase. The pKa is the negative logarithm of the acid dissociation constant. A high value points to a weaker acid or stronger base. In general, EC50 refers to the concentration that produces a half-maximal response.
